Data reported in ChEMBL document CHEMBL1149551, “Novel selective PPARdelta agonists: optimization of activity by modification of alkynylallylic moiety” (Bioorg Med Chem Lett, 2007).
pEC50: −log10 of the molar value.

Key:
[1] = biological target: T1, Peroxisome proliferator-activated receptor alpha (Homo sapiens, UniProt Q07869); assay: Agonist activity at human PPARalpha by transactivation assay; assay type: functional
T1 sequence (Q07869 whole entry): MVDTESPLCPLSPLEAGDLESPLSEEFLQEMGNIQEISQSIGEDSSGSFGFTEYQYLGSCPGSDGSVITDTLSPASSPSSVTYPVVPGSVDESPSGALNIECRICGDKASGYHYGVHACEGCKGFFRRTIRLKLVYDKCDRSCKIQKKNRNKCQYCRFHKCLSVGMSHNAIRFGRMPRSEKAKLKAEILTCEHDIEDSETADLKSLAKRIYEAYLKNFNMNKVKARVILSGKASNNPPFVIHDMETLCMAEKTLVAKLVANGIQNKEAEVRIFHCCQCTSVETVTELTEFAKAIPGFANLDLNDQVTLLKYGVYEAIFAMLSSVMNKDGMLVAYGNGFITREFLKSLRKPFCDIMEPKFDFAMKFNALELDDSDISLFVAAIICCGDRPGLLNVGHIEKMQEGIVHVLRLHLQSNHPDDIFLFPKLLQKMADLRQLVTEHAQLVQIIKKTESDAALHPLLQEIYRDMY

[2] = biological target: T2, Peroxisome proliferator-activated receptor delta (Homo sapiens, UniProt Q03181)
T2 sequence (Q03181 whole entry): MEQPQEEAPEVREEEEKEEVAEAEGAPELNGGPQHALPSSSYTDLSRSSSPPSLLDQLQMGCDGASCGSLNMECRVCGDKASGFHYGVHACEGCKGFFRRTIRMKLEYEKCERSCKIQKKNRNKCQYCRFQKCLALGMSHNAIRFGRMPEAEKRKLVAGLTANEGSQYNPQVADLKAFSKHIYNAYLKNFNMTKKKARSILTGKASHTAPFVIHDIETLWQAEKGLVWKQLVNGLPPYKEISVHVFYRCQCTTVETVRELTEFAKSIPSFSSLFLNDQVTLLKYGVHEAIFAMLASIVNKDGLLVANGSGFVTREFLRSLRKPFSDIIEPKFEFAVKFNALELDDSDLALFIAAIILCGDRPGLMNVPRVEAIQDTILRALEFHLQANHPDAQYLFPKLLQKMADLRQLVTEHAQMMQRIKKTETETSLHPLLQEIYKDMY

[3] = biological target: T3, Peroxisome proliferator-activated receptor alpha (Homo sapiens) (UniProt Q07869); assay: Agonist activity at human PPARalpha by transactivation assay relative to NNC 61-4655; assay type: functional
T3 sequence (whole entry): T1 sequence (Q07869 whole entry)
Summary of the method: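 Transactivation run in at least three separate experiments, each at five or more concentrations from 0.001 to 30 µM. EC50 is the concentration giving half of the compound's own maximal activity, reported as the mean. Efficacy is given relative to the maximal activity of the reference PPARα agonist.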

[4] = biological target: T4, Peroxisome proliferator-activated receptor gamma (Homo sapiens, UniProt P37231); assay type: functional
T4 sequence (P37231 whole entry): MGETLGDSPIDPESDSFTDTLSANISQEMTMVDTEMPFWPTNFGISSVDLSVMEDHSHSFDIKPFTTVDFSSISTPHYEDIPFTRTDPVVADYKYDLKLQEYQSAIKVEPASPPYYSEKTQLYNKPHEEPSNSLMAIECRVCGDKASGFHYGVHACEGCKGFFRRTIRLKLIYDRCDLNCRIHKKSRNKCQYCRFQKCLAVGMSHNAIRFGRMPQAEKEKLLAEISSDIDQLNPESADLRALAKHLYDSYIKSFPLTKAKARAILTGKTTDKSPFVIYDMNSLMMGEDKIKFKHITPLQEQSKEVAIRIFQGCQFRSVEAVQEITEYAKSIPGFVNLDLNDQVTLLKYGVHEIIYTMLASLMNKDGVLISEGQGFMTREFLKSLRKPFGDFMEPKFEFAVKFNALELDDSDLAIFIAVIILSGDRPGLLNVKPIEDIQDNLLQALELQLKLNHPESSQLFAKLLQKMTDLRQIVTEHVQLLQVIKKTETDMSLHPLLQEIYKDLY

Structure (SMILES)	pEC50 [1]	pEC50 [2]	%max [3] [%]	pEC50 [4]
Cc1cc(SC/C=C/C#Cc2ccccc2)ccc1OCC(=O)O	4.85	4.92		
CN(CCOc1ccc(CC2SC(=O)NC2=O)cc1)c1ccccn1 (stereo unspecified)			> 24	
Cc1cc2cc(C(C#Cc3ccc(F)cc3)/C=C\COc3ccc(OCC(=O)O)c(C)c3)ccc2o1 (stereo unspecified)	< 5.00		> 41	< 5.00
Cc1cc(SC/C=C\C(C#Cc2ccccc2)c2ccc(Br)cc2)ccc1OCC(=O)O (stereo unspecified)	< 5.00	6.80	> 24	< 5.00
Cc1cc(SCc2sc(-c3ccc(C(F)(F)F)cc3)nc2C)ccc1OCC(=O)O			68	
Cc1cc(OC/C=C(\C#Cc2ccccc2)c2ccc(Br)cc2)ccc1OCC(=O)O			< 10	
Cc1ccc(C#CC(/C=C\COc2ccc(OCC(=O)O)c(C)c2)c2ccc(Br)cc2)s1 (stereo unspecified)	< 5.00	6.66	> 15	
COc1ccc(C#CC(/C=C\CSc2ccc(OCC(=O)O)c(C)c2)c2ccc(-c3ccccc3)cc2)cc1 (stereo unspecified)	< 5.00	7.96	> 58	< 5.00
CCO[C@@H](Cc1ccc(OC/C=C(\C#Cc2ccccc2)c2ccccc2)cc1)C(=O)O	< 5.00			< 5.00
Cc1cc(OC/C=C\C(C#Cc2ccccn2)c2ccc(Br)cc2)ccc1OCC(=O)O (stereo unspecified)	< 5.00	6.62	> 22	
Cc1cc2cc(C(C#Cc3ccc(C)s3)/C=C\COc3ccc(OCC(=O)O)c(C)c3)ccc2o1 (stereo unspecified)	5.24	6.82	< 10	< 5.00
Cc1cc(OC/C=C(\C#Cc2ccccc2)c2ccccc2)ccc1OCC(=O)O			< 10	
CCO[C@@H](Cc1ccc(OC/C=C/C#Cc2ccccc2)cc1)C(=O)O	8.00	5.19		5.59
Cc1cc(OC/C=C\C(C#Cc2ccccc2)c2cnc3ccccc3c2)ccc1OCC(=O)O (stereo unspecified)	5.39		33	5.18
Cc1cc(OC/C=C\C(C#Cc2ccc(C(F)(F)F)cc2)c2ccc(Br)cc2)ccc1OCC(=O)O (stereo unspecified)	< 5.00	6.89	> 19	
Cc1ccc(-c2ccc(/C(C#Cc3ccccc3)=C/COc3ccc(OCC(=O)O)c(C)c3)cc2)s1	< 5.00		> 60	< 5.00
